Data as given in ChEMBL document CHEMBL3632558, “Synthesis, antimycobacterial and antibacterial activity of l-[(1R,2S)-2-fluorocyclopropyl]naphthyridone derivatives containing an oxime-functionalized pyrrolidine moiety” (2015).
Values after ≈ are worked out from the molar mass of the structure shown.

Tests used:
Type in all cases: functional
[1] = tested on: Streptococcus pneumoniae; experiment: Antibacterial activity against Streptococcus pneumoniae ATCC 19615 after 18 to 24 hrs
How it was run: (§1)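 MIC by standard NCCLS reference procedure (M100-S11); lowest concentration of compound inhibiting visible bacterial growth after incubation at 35 °C for 18–24 h, read as complete inhibition of growth. Ciprofloxacin, levofloxacin and moxifloxacin run alongside as reference agents.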

[2] = tested on: Pseudomonas aeruginosa; experiment: Antibacterial activity against Pseudomonas aeruginosa 14-9 after 18 to 24 hrs; how it was run: as §1
[3] = tested on: Enterococcus faecium; experiment: Antibacterial activity against Enterococcus faecium 14-6 after 18 to 24 hrs; how it was run: as §1
[4] = tested on: Staphylococcus aureus; experiment: Antibacterial activity against Staphylococcus aureus CMCC 26003 after 18 to 24 hrs; how it was run: as §1
[5] = tested on: Escherichia coli; experiment: Antibacterial activity against Escherichia coli 14-1 after 18 to 24 hrs; how it was run: as §1
[6] = tested on: Mycobacterium tuberculosis; experiment: Antimycobacterial activity against Mycobacterium tuberculosis H37Rv ATCC 27294 by alamar blue assay
How it was run: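 Microplate Alamar Blue Assay; MIC is the lowest concentration giving ≥90% reduction in fluorescence relative to the mean of replicate bacterium-only controls. MDR strain 6133 is resistant to isoniazid and rifampicin.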

[7] = tested on: Escherichia coli; experiment: Antibacterial activity against Escherichia coli ATCC 25922 after 18 to 24 hrs; how it was run: as §1
[8] = tested on: Escherichia coli; experiment: Antibacterial activity against ESBL-positive Escherichia coli 14-2 after 18 to 24 hrs; how it was run: as §1
[9] = tested on: Enterococcus faecium; experiment: Antibacterial activity against Enterococcus faecium 14-5 after 18 to 24 hrs; how it was run: as §1
[10] = tested on: Enterococcus faecium; experiment: Antibacterial activity against Enterococcus faecium 14-1 after 18 to 24 hrs; how it was run: as §1
[11] = tested on: Staphylococcus aureus; experiment: Antibacterial activity against methicillin-resistant Staphylococcus aureus 14-5 after 18 to 24 hrs
[12] = tested on: Klebsiella pneumoniae; experiment: Antibacterial activity against Klebsiella pneumoniae 14-2 after 18 to 24 hrs; how it was run: as §1
[13] = tested on: Enterococcus faecalis; experiment: Antibacterial activity against Enterococcus faecalis 14-2 after 18 to 24 hrs; how it was run: as §1
[14] = tested on: Pseudomonas aeruginosa; experiment: Antibacterial activity against Pseudomonas aeruginosa ATCC 27853 after 18 to 24 hrs; how it was run: as §1
[15] = tested on: Staphylococcus epidermidis; experiment: Antibacterial activity against methicillin-resistant Staphylococcus epidermidis 14-37 after 18 to 24 hrs
[16] = tested on: Staphylococcus epidermidis; experiment: Antibacterial activity against methicillin-resistant Staphylococcus epidermidis 14-21 after 18 to 24 hrs
[17] = tested on: Klebsiella pneumoniae; experiment: Antibacterial activity against Klebsiella pneumoniae 14-4 after 18 to 24 hrs; how it was run: as §1
[18] = tested on: Pseudomonas aeruginosa; experiment: Antibacterial activity against Pseudomonas aeruginosa 14-15 after 18 to 24 hrs; how it was run: as §1
[19] = tested on: Klebsiella pneumoniae; experiment: Antibacterial activity against ESBL-positive Klebsiella pneumoniae 14-17 after 18 to 24 hrs; how it was run: as §1
[20] = tested on: Klebsiella pneumoniae; experiment: Antibacterial activity against Klebsiella pneumoniae 14-1 after 18 to 24 hrs; how it was run: as §1
[21] = tested on: Klebsiella pneumoniae; experiment: Antibacterial activity against ESBL-positive Klebsiella pneumoniae 14-18 after 18 to 24 hrs; how it was run: as §1
[22] = tested on: Klebsiella pneumoniae; experiment: Antibacterial activity against ESBL-positive Klebsiella pneumoniae 14-19 after 18 to 24 hrs; how it was run: as §1
[23] = tested on: Klebsiella pneumoniae; experiment: Antibacterial activity against Klebsiella pneumoniae 14-3 after 18 to 24 hrs; how it was run: as §1
[24] = tested on: Staphylococcus aureus; experiment: Antibacterial activity against methicillin-resistant Staphylococcus aureus 14-4 after 18 to 24 hrs
[25] = tested on: Escherichia coli; experiment: Antibacterial activity against ESBL-positive Escherichia coli 14-1 after 18 to 24 hrs; how it was run: as §1
[26] = tested on: Pseudomonas aeruginosa; experiment: Antibacterial activity against Pseudomonas aeruginosa 14-16 after 18 to 24 hrs; how it was run: as §1
[27] = tested on: Pseudomonas aeruginosa; experiment: Antibacterial activity against Pseudomonas aeruginosa 14-14 after 18 to 24 hrs; how it was run: as §1
[28] = tested on: Staphylococcus aureus; experiment: Antibacterial activity against methicillin-sensitive Staphylococcus aureus 14-3 after 18 to 24 hrs; how it was run: as §1
[29] = tested on: Staphylococcus epidermidis; experiment: Antibacterial activity against methicillin-resistant Staphylococcus epidermidis 14-39 after 18 to 24 hrs
[30] = tested on: Staphylococcus aureus; experiment: Antibacterial activity against methicillin-sensitive Staphylococcus aureus 14-4 after 18 to 24 hrs; how it was run: as §1
[31] = tested on: Escherichia coli; experiment: Antibacterial activity against Escherichia coli 14-2 after 18 to 24 hrs; how it was run: as §1
[32] = tested on: Staphylococcus aureus; experiment: Antibacterial activity against methicillin-sensitive Staphylococcus aureus 14-2 after 18 to 24 hrs; how it was run: as §1
[33] = tested on: Staphylococcus epidermidis; experiment: Antibacterial activity against methicillin-resistant Staphylococcus epidermidis 14-22 after 18 to 24 hrs
[34] = tested on: Enterococcus faecium; experiment: Antibacterial activity against Enterococcus faecium 14-2 after 18 to 24 hrs; how it was run: as §1
[35] = tested on: Enterococcus faecalis; experiment: Antibacterial activity against Enterococcus faecalis 14-1 after 18 to 24 hrs; how it was run: as §1
[36] = tested on: Staphylococcus aureus; experiment: Antibacterial activity against methicillin-sensitive Staphylococcus aureus 14-1 after 18 to 24 hrs; how it was run: as §1
[37] = tested on: Pseudomonas aeruginosa; experiment: Antibacterial activity against Pseudomonas aeruginosa 14-19 after 18 to 24 hrs; how it was run: as §1
[38] = tested on: Staphylococcus epidermidis; experiment: Antibacterial activity against methicillin-sensitive Staphylococcus epidermidis 14-2 after 18 to 24 hrs; how it was run: as §1

Structure (SMILES)	MIC [1]	MIC [2]	MIC [3]	MIC [4]	MIC [5]	MIC90 [6]	MIC [7]	MIC [8]	MIC [9]	MIC [10]	MIC [11]	MIC [12]	MIC [13]	MIC [14]	MIC [15]	MIC [16]	MIC [17]	MIC [18]	MIC [19]	MIC [20]	further results
CCO/N=C1\CN(c2nc3c(cc2F)c(=O)c(C(=O)O)cn3[C@@H]2C[C@@H]2F)CC1(C)CN (stereo partly specified)	< 0.008 µg/mL	4 µg/mL (≈ 9.19 µM)	8 µg/mL (≈ 18.4 µM)	< 0.008 µg/mL	32 µg/mL (≈ 73.5 µM)	0.333 µg/mL (≈ 0.765 µM)	< 0.008 µg/mL	128 µg/mL (≈ 294 µM)	4 µg/mL (≈ 9.19 µM)	2 µg/mL (≈ 4.59 µM)	4 µg/mL (≈ 9.19 µM)	128 µg/mL (≈ 294 µM)	0.03 µg/mL (≈ 0.0689 µM)	2 µg/mL (≈ 4.59 µM)	8 µg/mL (≈ 18.4 µM)	2 µg/mL (≈ 4.59 µM)	128 µg/mL (≈ 294 µM)	8 µg/mL (≈ 18.4 µM)	4 µg/mL (≈ 9.19 µM)	128 µg/mL (≈ 294 µM)	MIC [21]: 4 µg/mL (≈ 9.19 µM); MIC [22]: 128 µg/mL (≈ 294 µM); MIC [23]: 128 µg/mL (≈ 294 µM); MIC [24]: 4 µg/mL (≈ 9.19 µM); MIC [25]: 4 µg/mL (≈ 9.19 µM); MIC [26]: 8 µg/mL (≈ 18.4 µM); MIC [27]: 8 µg/mL (≈ 18.4 µM); MIC [28]: < 0.008 µg/mL; MIC [29]: 8 µg/mL (≈ 18.4 µM); MIC [30]: < 0.008 µg/mL; MIC [31]: 32 µg/mL (≈ 73.5 µM); MIC [32]: < 0.008 µg/mL; MIC [33]: 2 µg/mL (≈ 4.59 µM); MIC [34]: 2 µg/mL (≈ 4.59 µM); MIC [35]: 8 µg/mL (≈ 18.4 µM); MIC [36]: 2 µg/mL (≈ 4.59 µM); MIC [37]: 8 µg/mL (≈ 18.4 µM); MIC [38]: 8 µg/mL (≈ 18.4 µM)
CC1(N)CN(c2nc3c(cc2F)c(=O)c(C(=O)O)cn3[C@@H]2C[C@@H]2F)C/C1=N\OCc1ccccc1 (stereo partly specified)	0.5 µg/mL (≈ 1.03 µM)	64 µg/mL (≈ 132 µM)	> 128 µg/mL	0.03 µg/mL (≈ 0.0621 µM)	> 128 µg/mL	0.923 µg/mL (≈ 1.91 µM)	2 µg/mL (≈ 4.14 µM)	> 128 µg/mL	> 128 µg/mL	> 128 µg/mL	64 µg/mL (≈ 132 µM)	> 128 µg/mL	2 µg/mL (≈ 4.14 µM)	32 µg/mL (≈ 66.2 µM)	128 µg/mL (≈ 265 µM)	64 µg/mL (≈ 132 µM)	> 128 µg/mL	64 µg/mL (≈ 132 µM)	128 µg/mL (≈ 265 µM)	> 128 µg/mL	MIC [21]: 128 µg/mL (≈ 265 µM); MIC [22]: > 128 µg/mL; MIC [23]: > 128 µg/mL; MIC [24]: 32 µg/mL (≈ 66.2 µM); MIC [25]: 64 µg/mL (≈ 132 µM); MIC [26]: 64 µg/mL (≈ 132 µM); MIC [27]: 64 µg/mL (≈ 132 µM); MIC [28]: 0.5 µg/mL (≈ 1.03 µM); MIC [29]: 64 µg/mL (≈ 132 µM); MIC [30]: 1 µg/mL (≈ 2.07 µM); MIC [31]: > 128 µg/mL; MIC [32]: 0.03 µg/mL (≈ 0.0621 µM); MIC [33]: 32 µg/mL (≈ 66.2 µM); MIC [34]: > 128 µg/mL; MIC [35]: 128 µg/mL (≈ 265 µM); MIC [36]: 16 µg/mL (≈ 33.1 µM); MIC [37]: 64 µg/mL (≈ 132 µM); MIC [38]: > 128 µg/mL
